# Hits are enriched below; roughly 8.2% of the tested compounds scored in any of these assays.
# M1 antag – antagonists of rat M1 muscarinic receptor; CHO-M1 cells, Fluo-4 calcium, ACh EC80 antagonist mode; hits give low values; B-score at 10 µM; 3.4% of 64,000 active;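 active = calcium fluorescence response, raw or row-and-column corrected B-score, differing from the plate sample mean either way at a set confidence level, mostly lower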
# HePTP inhibitor – human HePTP phosphatase inhibition | P35236 | recombinant HePTP phosphatase activity, OD absorbance | inhibition, % at 20 µM | 0.64% of 110,000 active; in the data active = inhibition above about 50%; inconclusive = no clear call, values can overlap the other calls;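 also: plate controls were vehicle for no effect and reference inhibitor for full effect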
# RORA act – activates the human nuclear receptor RORA | AID 560 | 1.5% of 65,000 active | activation, % at 10 µM | CHO-K1 Gal4-RORA LBD luciferase reporter, luminescence; percent increase over mock-subtracted basal signal | P35398;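 active = activation above the mean of all tested compounds plus 3 SD, cut at about 49% in these data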;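 also: 0% = DMSO-treated RORA cells and 100% = added signal equal to DMSO minus mock-transfected cells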
# D1 allo mod – allosterically modulates the human D1 dopamine receptor; P21728; HEK293 D1, CRE-luciferase, dopamine EC30 potentiation; actives deviate in either direction; B-score at 10 µM; 5.9% of 58,000 active;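 active = luminescence count or its row- and column-corrected plate score outside the 99.7% band of the plate's sample wells, on either side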
# M1 agonist – activates the M1 muscarinic receptor | CHO-M1 cells, Fluo-4 calcium fluorescence, agonist mode; hits give high values | B-score at 10 µM | 3% of 64,000 active;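 active = fluorescence rise, raw or as B-score row- and column-corrected plate score, outside the 99.7% band of its plate's samples, either direction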
# SF1 activator – activates the human nuclear receptor SF-1; Q13285; CHO-K1 Gal4-SF-1 LBD luciferase reporter; % increase over DMSO SF-1-specific signal; activation, % at 10 µM; 1.9% of 65,000 active;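 active = activation above the mean activation of all tested compounds plus 3 SD, cut at about 50% in these data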
# Target sequence (Q13285 whole entry, looked up, the tested form may be a part): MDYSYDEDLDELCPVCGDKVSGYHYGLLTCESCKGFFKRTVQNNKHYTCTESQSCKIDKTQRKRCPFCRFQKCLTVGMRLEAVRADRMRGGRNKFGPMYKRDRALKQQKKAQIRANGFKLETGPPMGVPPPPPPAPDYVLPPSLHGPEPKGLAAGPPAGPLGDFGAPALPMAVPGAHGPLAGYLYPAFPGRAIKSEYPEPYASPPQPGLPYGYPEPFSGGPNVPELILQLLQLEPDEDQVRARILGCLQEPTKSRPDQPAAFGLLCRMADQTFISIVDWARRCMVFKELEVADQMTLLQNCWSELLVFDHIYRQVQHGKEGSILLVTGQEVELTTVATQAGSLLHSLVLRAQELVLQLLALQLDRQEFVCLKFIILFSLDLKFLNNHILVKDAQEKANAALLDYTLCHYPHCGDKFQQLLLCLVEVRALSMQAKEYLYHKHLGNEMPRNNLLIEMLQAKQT
#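 Test system: transient Gal4-SF-1 LBD reporter, CHO-K1; Amount: 4,000 CHO-K1 cells per well; Doses: 10 µM only; Timing: compound exposure 20 h at 37 °C; Signal: luciferase light emission; Read-out basis: percent activation relative to DMSO median and mock-transfected background; Control set: DMSO negative control and −SF1 background wells; Replicates: one test per compound.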
# M1 agonist conf – rat M1 muscarinic agonism, confirmation; 19% of 1,700 active; CHO-M1 cells, Fluo-4 calcium fluorescence, agonist mode; actives lie on both sides; shares compounds with M1 agonist; fluorescence change (max-min) at 10 µM;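 active = fluorescence change differs from the solvent-only DMSO control mean at a set confidence level in both duplicate runs; inconclusive = differs from solvent-only control mean in just one of two runs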;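 also: an EC20 dose of acetylcholine follows compound addition during the same imaging run; raw fluorescence intensity difference in instrument units with no normalization to controls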
# M4 ag counter – counter-screen for M1 agonists: activity at rat M4 receptor; fluorescence change (max-min) at 10 µM; 9% of 1,700 active; CHO M4/Gqi5 cells, Fluo-4 calcium fluorescence, agonist mode; actives lie on both sides; shares compounds with M1 agonist;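 active = fluorescence change differing from the plate's solvent-only control wells at 99.7% confidence in both duplicates, whether higher or lower; inconclusive = differs from solvent controls in only one of two duplicates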
# Starred values were filed as active, the others as inactive; ? = inconclusive; / = no result shown.
SMILES,M1 antag,HePTP inhibitor,RORA act,D1 allo mod,M1 agonist,SF1 activator,M1 agonist conf,M4 ag counter
Cc1ccc(C)c(NC(=O)c2nnn(Cc3ccccc3)c2N)c1,-0.176,/,-6.0,0.0723,0.665,18.9,/,/
CCOC(=O)C1CCCN(c2c(NCCc3ccc(S(N)(=O)=O)cc3)c(=O)c2=O)C1 (stereo not given),-1.16,-3.0,-6.5,/,2.26*,-7.1,-10.7,-14.1
CCOC(=O)c1nc(N2CCN(C(=O)OCC)CC2)c2c3c(sc2n1)CCCC3,-0.449,1.1,19.0,/,9.16*,11.2,?,-63.3
COC(=O)c1ccccc1NC(=O)COc1ccc(-c2ccc(C)cc2)cc1,/,6.0,/,/,/,/,/,/
Cc1cccn2c(=O)c3cc(C(=O)NCc4ccco4)c(=N)n(CCOCCO)c3nc12,-0.935,2.5,-1.9,-0.678,11.7*,6.7,107*,?
COc1ccc(C(=O)Nc2ccc(Cl)cc2C(=O)NCc2ccco2)cc1OC,-0.101,10.5,-1.7,-0.102,12.7*,5.7,-14.1,-16.1
COc1ccc(CN2CCCC2C(=O)Nc2ccc(OC)c(OC)c2)cc1OC (stereo not given),0.791,7.5,-6.8,-0.0104,-0.0529,3.0,/,/
CCn1c(SCC(=O)N2CCOCC2)nnc1-c1cccs1,0.0411,8.3,-14.7,-0.629,2.23,-8.4,/,/
Cn1c(-c2nc3ccccc3n2C)nc2ccccc21,/,-8.9,/,/,/,/,/,/
Cc1cccc(-n2c(N)cc(=O)nc2SCC(=O)Nc2ccccc2)c1,0.169,8.6,-15.5,0.0835,2.83*,-0.7,-24.1*,-49.7
CCn1c(CSc2nccn2C)nc2cc(C(=O)O)ccc21,0.218,10.3,-0.7,-0.767,7.24*,-6.3,10.8,-37.7
O=C(OCN1C(=O)c2ccccc2C1=O)C1CCCCC1,1.38,13.7,-2.8,-0.303,0.0428,-14.5,/,/
O=C1OCCC1Sc1nc2ccccc2s1 (stereo not given),-0.0951,0.8,-18.8,-0.343,-0.106,3.1,/,/
Cc1cc(C)cc(N(CC(=O)N2CCC(C)CC2)S(C)(=O)=O)c1,-0.66,-3.0,-11.8,-0.656,-0.112,14.2,/,/
COc1cccc(CNn2c(-c3cccc(C)c3)nc3ccccc3c2=O)c1O,-1.22,1.1,-10.5,0.0308,8.57*,-10.7,?,-42.9
Cc1ccccc1Cn1ccc(NC(=O)c2cnn3c(C(F)(F)F)cc(-c4ccco4)nc23)n1,-2.65*,7.0,2.4,-4.44*,9.18*,-19.8,?,?
CCOC(=O)c1[nH]c(C)c(C(=O)Nc2cc(Cl)ccc2C)c1C,-1.4,6.1,-3.9,0.242,-0.358,-8.8,/,/
CC(=O)N1CCc2cc(S(=O)(=O)NCCCOC(C)C)ccc21,0.441,9.1,-4.3,/,-2.12*,-3.5,-9.78,?
Cc1ccc2[nH]c(=O)c(CN(CCc3ccccc3)C(=O)N3CCOCC3)cc2c1,-0.345,0.7,9.3,-0.105,14.3*,2.0,-7.94,?
C=CCN=C1SCC(=O)N1S(=O)(=O)c1ccc(C)cc1,-0.196,-0.6,-33.1,0.00164,3.54*,-2.3,-14.9,-44.7
O=C(Nc1ccc(Cl)cc1)NC1CCCC1Cc1ccco1 (stereo not given),-2.1*,3.5,-6.1,-1.62,4.83*,6.4,?,-38.1
CSc1nsc(SCC(=O)N2CCCc3ccccc32)n1,-0.443,9.8,-19.1,0.929,0.298,-19.9,/,/
O=C(NCc1ccco1)c1cc2ccccc2c(=O)o1,-1.26,7.6,2.8,-1.61,-0.557,-11.7,/,/
COC(=O)c1c(NC(=O)c2cc([N+](=O)[O-])cc([N+](=O)[O-])c2)c(C#N)c(C)n1-c1ccccc1,/,9.3,/,/,/,/,/,/
COc1ccc(-c2noc(N3CCC(C(=O)N4CCN(c5ccccn5)CC4)CC3)n2)cc1,-2.17,4.8,6.7,-1.54,2.39*,-18.1,17.8,-12.7
SMILES,M1 antag,HePTP inhibitor,RORA act,D1 allo mod,M1 agonist,SF1 activator,M1 agonist conf,M4 ag counter
Cc1ccc(N2CC(C(=O)Nc3ccccn3)CC2=O)cc1 (stereo not given),0.309,-4.4,-4.5,0.335,4.57*,5.1,?,-80.2
COc1cccc(C(c2nnnn2Cc2ccccc2)N2CCN(C3CCCC3)CC2)c1OC (stereo not given),-1.73*,6.3,-17.7,-3.55*,2.85*,2.0,-14.1,-34.8
CCOC(=O)c1ccc2nc(NC(=O)c3cccs3)sc2c1,-0.182,2.4,-3.1,-0.849,-0.466,-1.8,/,/
CSc1nc2ccc(S(=O)(=O)Nc3c(C)n(C)n(-c4ccccc4)c3=O)cc2s1,-2.77*,-0.5,-6.2,-2.05,6.15*,2.9,?,-87.5
CC(=O)c1cccc(NC(=O)C2CCCN(S(=O)(=O)c3ccccc3)C2)c1 (stereo not given),-0.474,1.8,31.4,0.462,-0.725,9.5,/,/
CCCC(c1nnnn1Cc1ccccc1)N1CCN(c2ccccc2OC)CC1 (stereo not given),-0.757,7.4,-8.3,-0.00959,7.05*,-0.6,-14.9,-36.1
Cc1ccccc1S(=O)(=O)Cc1ccc(C(=O)NCCN2CCN(Cc3ccccc3)CC2)o1,/,1.4,-11.1,/,/,-0.8,/,/
CCC(=O)Nc1nc(C)c(-c2csc(Nc3ccc(C(=O)O)cc3)n2)s1,/,4.9,/,/,/,/,/,/
NC(=O)C1CCN(c2ncnc3c2c(-c2ccccc2)cn3-c2ccccc2)CC1,-1.51,-9.7,5.2,-3.79*,3.71*,-19.6,?,-62.3
Cc1ccc(S(=O)(=O)c2c(N)n(Cc3ccco3)c3nc4ccccc4nc23)cc1,0.0508,-0.5,7.2,/,11.9*,-9.1,39.3,-10.5
Cc1ccc(S(=O)(=O)N2CCCC2)cc1,/,-8.8,/,/,/,/,/,/
Cc1ccc(N(CC(=O)N/N=C/c2ccccc2)S(=O)(=O)c2ccccc2)cc1,/,5.6,/,/,/,/,/,/
Cc1cccc(-n2ncc3c(NCCN4CCOCC4)ncnc32)c1,-0.656,0.1,1.8,/,-0.142,30.6,/,/
O=C(c1cccs1)N(Cc1ccco1)Cc1cc2ccccc2[nH]c1=O,1.11,-2.9,4.9,1.09,-0.0862,-10.3,/,/
FC(F)(F)c1cccc(-c2ccc(C(=S)N3CCOCC3)o2)c1,/,-5.1,/,/,/,/,/,/
COc1ccc(C(=O)CC2(O)C(=O)Nc3ccc(Br)cc32)cc1 (stereo not given),/,8.8,/,/,/,/,/,/
Cn1c(C(=O)NC2CCCCCC2)cc2c(=O)n(C)c3ccccc3c21,-0.952,7.0,20.0,-1.21,3.76*,8.5,?,?

# High-throughput results (PubChem)
